Series [1] is described as follows: Induction of aggregation of compounds at 100 uM by nephalometric method.
The target in series [2] is T1, GATA4/NKX2-5 (Rattus norvegicus) (UniProt P46152+O35767). Nature of the series: Activation of GATA4/NKX2-5 interaction in neonatal rat ventricular cardiomyocytes assessed as increase in basal mRNA level of ANP at 20 uM after 24 hrs by real-time PCR analysis relative to control. The method, boiled down:
(§1)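 Neonatal rat ventricular myocytes (2–4-day-old Sprague-Dawley or Wistar), preplated, seeded on 6-well plates, moved to complete serum-free medium next day and cultured 24 h. Compounds (10–100 μM) added 1 h before 100 nM endothelin-1 or none; ANP and BNP mRNA quantified by RT-PCR at 24 h, normalized to 18S RNA, relative to vehicle; mean ± SD, n = 3–6.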

The target of series [3] is T1, GATA4/NKX2-5 (Rattus norvegicus). As to the kind of experiment: Activation of GATA4/NKX2-5 interaction in neonatal rat ventricular cardiomyocytes assessed as increase in endothelin-1 induced mRNA level of BNP at 20 uM preincubated for 1 hr followed by endothelin-1 addition measured after 23 hrs by real-time PCR analysis relative to control. The method, boiled down:
as §1
A general note: Quantitative PCR measures a nucleic acid by following its amplification.

The nature of series [4]: Induction of apoptosis in endothelin-1 induced neonatal rat ventricular cardiomyocytes at 50 uM measured after 24 hrs by TUNEL assay. Type of series: cell-based. The following applies: cardiac muscle cell. The method, boiled down: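 Neonatal rat cardiomyocytes on 8-well chamber slides treated 24 h at 50 μM; apoptotic cells detected by TUNEL with peroxidase in situ kit.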

The nature of series [5]: Induction of aggregation of compound at 30 uM by nephalometric method.
Series [6] is described as follows: Induction of necrosis in neonatal rat ventricular cardiomyocytes assessed as release of adenylate kinase at 50 uM measured after 24 hrs by bioluminescence assay. Type of series: cell-based. The following applies: cardiac muscle cell. The method, boiled down:
(§2)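 Neonatal rat cardiomyocytes treated 24 h at 50 μM; adenylate kinase released into medium measured by ToxiLight bioluminescence on a luminometer; relative to vehicle, mean ± SD, n = 3.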

Series [7] deals with T2, GATA4/NKX2-5 (Mus musculus) (UniProt Q08369+P42582). Nature of the series: Activation of mouse GATA4/NKX2-5 transcriptional synergy expressed in African green monkey COS-1 cells measured after 30 hrs by dual luciferase reporter gene assay. Type of series: cell-based. The method in brief:
(§3)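 COS-1 cells co-transfected (Fugene 6, DNA:reagent 1:3) with p3xNKE-luc, Renilla pRL-TKd238 control, and pMT2-GATA4, pMT2-NKX2-5, both, or empty pMT2; DNA balanced with pMT2. Compounds added 6 h post-transfection in 0.1% DMSO, medium renewed at 24 h, lysis at 30 h. Dual-luciferase read-out, firefly/Renilla normalized to vehicle; duplicate wells.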

Series [8] in a line: Induction of necrosis in endothelin-1 induced neonatal rat ventricular cardiomyocytes assessed as release of adenylate kinase at 50 uM measured after 24 hrs by bioluminescence assay. Type of series: cell-based. The following applies: cardiac muscle cell. The method in brief: as §2
Series [9] deals with T2, GATA4/NKX2-5 (Mus musculus). As to the kind of experiment: Activation of mouse GATA4/NKX2-5 transcriptional synergy expressed in African green monkey COS-1 cells at 10 uM measured after 30 hrs by dual luciferase reporter gene assay. Type of series: cell-based. The method in brief:
as §3

Series [10] has as its target T1, GATA4/NKX2-5 (Rattus norvegicus). As to the kind of experiment: Activation of GATA4/NKX2-5 interaction in neonatal rat ventricular cardiomyocytes assessed as increase in basal mRNA level of BNP at 20 uM after 24 hrs by real-time PCR analysis relative to control. The method in brief:
as §1

Series [11] concerns the target Homeobox protein Nkx-2.5 (Mus musculus) (UniProt P42582). As to the kind of experiment: Inhibition of binding of mouse NKX2-5 to [32P]-double stranded oligonucleotide expressed in African green monkey COS-1 cells at 50 uM preincubated for 10 mins followed by [32P]-double stranded oligonucleotide addition measured after 20 mins by EMSA method. In kind it is cell-based. The method in brief: (§4)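 Nuclear extracts from COS-1 cells transfected with pMT2-GATA4 or pMT2-NKX2-5 (harvested 48 h) preincubated 10 min with 50 μM compound, then 20 min with 32P-labeled GATA4- or NKX2-5-site probe; native 5% PAGE, phosphorimager quantitation; antibody supershift controls; mean ± SD, n = 3–5.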
(A gel shift assay detects complexes by their altered migration in electrophoresis.)

In series [12] the target is GATA4/NKX2-5 (Mus musculus, UniProt P42582+Q08369). As to the kind of experiment: Inhibition of mouse GATA4/NKX2-5 transcriptional synergy expressed in African green monkey COS-1 cells measured after 30 hrs by dual luciferase reporter gene assay. Type of series: cell-based. The method, boiled down:
as §3

For series [13], the target named is Transcription factor GATA-4 (Mus musculus) (UniProt Q08369). As to the kind of experiment: Inhibition of binding of mouse GATA4 to [32P]-double stranded oligonucleotide expressed in African green monkey COS-1 cells at 50 uM preincubated for 10 mins followed by [32P]-double stranded oligonucleotide addition measured after 20 mins by EMSA method. In kind it is cell-based. The method in brief:
as §4

For series [14], the target named is T2, GATA4/NKX2-5 (Mus musculus). The conditions noted are these: 10 uM.
The target in series [15] is Transcription factor GATA-4 (Rattus norvegicus) (UniProt P46152). As to the kind of experiment: Inhibition of binding of GATA4 to [32P]-double stranded oligonucleotide in neonatal rat ventricular cardiomyocytes at 50 uM measured after 24 hrs by EMSA method. The method, boiled down: (§5)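 Neonatal rat cardiomyocytes treated 24 h with 50 μM; nuclear extracts incubated 20 min with [α-32P]dCTP Klenow-labeled GATA4- or NKX2-5-site oligonucleotide in HEPES/NaCl/KCl/MgCl2 buffer with poly(dI-dC); 5% native PAGE, phosphorimager; supershift with anti-GATA4/NKX2-5; relative to vehicle, mean ± SD, n = 3–5.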
Sequence of Transcription factor GATA-4 (Rattus norvegicus) (P46152 whole entry): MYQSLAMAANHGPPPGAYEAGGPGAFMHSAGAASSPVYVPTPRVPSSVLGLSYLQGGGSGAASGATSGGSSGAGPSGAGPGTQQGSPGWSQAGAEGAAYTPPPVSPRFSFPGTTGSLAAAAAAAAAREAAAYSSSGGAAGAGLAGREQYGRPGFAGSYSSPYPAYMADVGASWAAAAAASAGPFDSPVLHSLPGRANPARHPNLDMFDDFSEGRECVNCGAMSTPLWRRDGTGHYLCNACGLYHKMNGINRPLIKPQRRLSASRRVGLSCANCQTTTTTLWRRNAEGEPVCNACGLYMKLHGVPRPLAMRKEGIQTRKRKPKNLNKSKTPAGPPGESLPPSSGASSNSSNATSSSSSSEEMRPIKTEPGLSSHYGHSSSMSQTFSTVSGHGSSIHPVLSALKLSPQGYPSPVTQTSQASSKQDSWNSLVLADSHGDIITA

The target in series [16] is Fibroblast growth factor receptor 3 (Homo sapiens) (UniProt P22607). Nature of the series: Inhibiton of human FGFR3 at 30 uM. The method in brief: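 48-kinase profiling panel; compounds tested at 30 μM in duplicate.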
Sequence of Fibroblast growth factor receptor 3 (Homo sapiens) (P22607 23-806 limits assumed): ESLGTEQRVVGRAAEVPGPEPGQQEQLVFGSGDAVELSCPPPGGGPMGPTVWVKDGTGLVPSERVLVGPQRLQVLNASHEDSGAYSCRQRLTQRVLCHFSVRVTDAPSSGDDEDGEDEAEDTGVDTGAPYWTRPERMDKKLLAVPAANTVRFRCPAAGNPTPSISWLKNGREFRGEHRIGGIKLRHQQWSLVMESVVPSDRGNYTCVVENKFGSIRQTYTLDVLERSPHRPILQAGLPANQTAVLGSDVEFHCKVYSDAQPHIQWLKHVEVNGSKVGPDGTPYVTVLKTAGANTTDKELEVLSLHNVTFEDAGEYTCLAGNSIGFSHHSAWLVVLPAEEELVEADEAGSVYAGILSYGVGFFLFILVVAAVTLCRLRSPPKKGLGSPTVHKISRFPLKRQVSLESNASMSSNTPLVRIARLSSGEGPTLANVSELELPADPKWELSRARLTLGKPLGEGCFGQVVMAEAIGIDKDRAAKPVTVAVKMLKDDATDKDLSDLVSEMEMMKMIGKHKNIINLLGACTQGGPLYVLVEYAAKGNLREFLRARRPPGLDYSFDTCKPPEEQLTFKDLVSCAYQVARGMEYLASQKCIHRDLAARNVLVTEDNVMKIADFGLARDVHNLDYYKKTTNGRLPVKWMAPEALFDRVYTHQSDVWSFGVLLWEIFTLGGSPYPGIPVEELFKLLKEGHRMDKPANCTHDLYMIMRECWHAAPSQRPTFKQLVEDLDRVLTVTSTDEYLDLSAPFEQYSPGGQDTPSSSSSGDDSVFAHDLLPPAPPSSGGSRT
The target of series [17] is T1, GATA4/NKX2-5 (Rattus norvegicus). Nature of the series: Activation of GATA4/NKX2-5 interaction in neonatal rat ventricular cardiomyocytes assessed as increase in basal mRNA level of ANP at 100 uM after 24 hrs by real-time PCR analysis relative to control. The method, boiled down: as §1
Series [18] has as its target T2, GATA4/NKX2-5 (Mus musculus). As to the kind of experiment: Inhibition of mouse GATA4/NKX2-5 transcriptional synergy expressed in African green monkey COS-1 cells at 50 uM measured after 30 hrs by dual luciferase reporter gene assay. In kind it is cell-based. The method in brief:
as §3
Background: Reporter assays use an easily measured gene product as a stand-in for the process of interest.

The target of series [19] is T1, GATA4/NKX2-5 (Rattus norvegicus). As to the kind of experiment: Activation of GATA4/NKX2-5 interaction in neonatal rat ventricular cardiomyocytes assessed as increase in basal mRNA level of BNP at 100 uM after 24 hrs by real-time PCR analysis relative to control. The method, boiled down: as §1
Series [20] addresses Homeobox protein Nkx-2.5 (Rattus norvegicus) (UniProt O35767). As to the kind of experiment: Inhibition of binding of NKX2-5 to [32P]-double stranded oligonucleotide in neonatal rat ventricular cardiomyocytes at 50 uM measured after 24 hrs by EMSA method. The method, boiled down: as §5
Series [21] addresses Transcription factor GATA-4 (Mus musculus) (UniProt Q08369). As to the kind of experiment: Inhibition of mouse GATA4-driven transactivation of luciferase reporter construct containing BNP minimal promoter with tandem GATA-site on -90 bp expressed in African green monkey COS-1 cells after 30 hrs by luminometer. Type of series: cell-based. The method in brief: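 COS-1 cells co-transfected with firefly luciferase driven by BNP minimal or −90 bp BNP promoter, Renilla pRL-TKd238, and pMT2-GATA4 or empty pMT2. Compounds added 6 h post-transfection in 0.1% DMSO, refreshed with medium at 24 h; lysis at 30 h; dual-luciferase, firefly/Renilla normalized to vehicle; triplicate wells.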

A short description of series [22]: Induction of aggregation of compound at 3 to 30 uM by nephalometric method.
A short description of series [23]: Drug level in mouse embryonic stem cells treated with N-[4-(Diethylamino)phenyl]-5-methyl-3-phenylisoxazole-4-carboxamide at 3 to 5 uM measured after 10 days by HPLC/MS method. The conditions noted are these: embryonic stem cell, 240 h. Type of series: ADME, cell-based. The method in brief: (§6)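 Mouse embryonic stem cells exposed 5 and 10 days to 3 or 5 μM, with DMSO and EB differentiation medium blanks. Medium extracted with chloroform; cells pelleted, saline-washed twice, sonicated in chloroform. UPLC-ESI(+)-QTOF/MS, BEH C18, 0.1% formic acid water/acetonitrile gradient 7–80% B over 5 min, 0.6 mL/min, 40 °C.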

Series [24] in a line: Drug level in embryoid body differentiation medium treated with N-[4-(Diethylamino)phenyl]-5-methyl-3-phenylisoxazole-4-carboxamide at 3 to 5 uM measured after 10 days by HPLC/MS method. The method, boiled down: as §6

Calls of active or inactive are those of the source. No cut-off for these calls is given here. Some results are limits rather than exact numbers.

Sequence of Transcription factor GATA-4 (Mus musculus) (Q08369 whole entry): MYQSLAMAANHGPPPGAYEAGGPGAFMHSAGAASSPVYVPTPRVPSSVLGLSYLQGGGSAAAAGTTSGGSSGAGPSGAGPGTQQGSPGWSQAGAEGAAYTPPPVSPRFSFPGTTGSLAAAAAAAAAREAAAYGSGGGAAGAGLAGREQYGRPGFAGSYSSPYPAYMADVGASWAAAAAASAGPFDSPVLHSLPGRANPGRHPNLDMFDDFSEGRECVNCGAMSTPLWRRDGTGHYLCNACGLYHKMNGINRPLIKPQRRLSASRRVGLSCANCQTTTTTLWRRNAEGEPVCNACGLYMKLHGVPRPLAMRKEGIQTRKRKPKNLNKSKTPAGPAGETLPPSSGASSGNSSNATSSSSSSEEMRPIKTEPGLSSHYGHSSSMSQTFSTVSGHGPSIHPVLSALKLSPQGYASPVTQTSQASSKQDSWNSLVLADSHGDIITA
Sequence of GATA4/NKX2-5 (Q08369 whole entry): as above
Sequence of GATA4/NKX2-5 (P42582 whole entry): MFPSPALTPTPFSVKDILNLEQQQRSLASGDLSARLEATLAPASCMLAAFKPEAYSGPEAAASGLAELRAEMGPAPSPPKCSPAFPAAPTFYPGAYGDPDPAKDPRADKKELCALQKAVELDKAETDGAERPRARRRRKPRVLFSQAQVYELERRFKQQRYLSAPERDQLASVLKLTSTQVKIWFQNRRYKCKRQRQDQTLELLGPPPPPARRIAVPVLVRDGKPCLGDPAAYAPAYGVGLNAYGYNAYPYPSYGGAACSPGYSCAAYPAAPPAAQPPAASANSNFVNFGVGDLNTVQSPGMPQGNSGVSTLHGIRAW
Sequence of Homeobox protein Nkx-2.5 (Mus musculus) (P42582 whole entry): as above
Sequence of Homeobox protein Nkx-2.5 (Rattus norvegicus) (O35767 whole entry): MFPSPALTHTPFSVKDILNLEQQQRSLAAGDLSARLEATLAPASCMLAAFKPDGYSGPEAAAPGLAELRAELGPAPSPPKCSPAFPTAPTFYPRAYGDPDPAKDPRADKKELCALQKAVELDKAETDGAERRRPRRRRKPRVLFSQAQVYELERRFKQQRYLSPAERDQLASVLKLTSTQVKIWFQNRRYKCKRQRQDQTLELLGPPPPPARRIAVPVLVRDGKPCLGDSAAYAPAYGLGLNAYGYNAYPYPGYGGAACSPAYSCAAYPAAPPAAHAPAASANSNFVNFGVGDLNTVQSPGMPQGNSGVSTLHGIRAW

As to `Cc1onc(-c2ccccc2)c1C(=O)N(C1=NC(C)CS1)c1ccc(Cl)cc1` (configuration not stated), the outcome in [1], in series [5] and in series [9] was Active. The fold change (FC) in series [2] is 4.6; in [3], 2.1; in series [10], 6.4. Also, the Activity entry in series [4], in [6] and in series [8] was “Non-Toxic” each time. In [7], the Ka came out at 7 µM.

A word on the inhibition: it is how much of the control response was suppressed. What is called IC50 is the concentration needed to halve the response being measured. As to `CC(C)COC(=O)c1ccc(NC(=O)c2ccncc2)cc1`, the inhibition result in [11] was “inactive”. Further, the IC50 in series [12] turned out to be 5 µM. Also, the inhibition entry in series [13] and in series [14] was “Active” throughout.

Regarding `CCCOc1ccc(/C=N/n2c(S)nnc2-c2ccncc2)cc1`, in series [1], the outcome was Active. Besides, the inhibition entry in series [11], in series [18] and in series [21] was “Active” each time. Besides, the inhibition in series [15] was found to be 37%; in [16] it was 55%; in series [20], 29%. Besides, the Activity entry in [4], in series [6] and in series [8] was “Non-Toxic” each time. Also, the fold change (FC) in series [17] worked out at 8.6; in series [19], 4.9. Moreover, the IC50 in [12] turned out to be 10 µM. Further, the inhibition result in [13] was “inactive”. Also, the outcome in [22] was inactive.

Regarding `CCNc1ccc(NC(=O)c2c(-c3ccccc3)noc2C)cc1`, the results for the Drug metabolism entry in [23] and in series [24] were “Metabolite_Detected” and “Metabolite detected”, respectively. For the same compound, the IC50 in series [12] was above 50 µM.

Source of the values: ChEMBL document CHEMBL4028856, “Discovery of Small Molecules Targeting the Synergy of Cardiac Transcription Factors GATA4 and NKX2-5” (J Med Chem, 2017).
